Test results: ChEMBL document CHEMBL4190206, “Neoclerodane Diterpenoids from Reehal Fatima, Teucrium yemense” (J Nat Prod, 2017)
Activity calls are given as the source filed them. No cut-off for these calls is given here.

Experiments:
Schistosoma mansoni [1] = assay: Antischistosomal activity against schistosomula larval stage of Schistosoma mansoni assessed as effect on phenotype at 10 uM after 24 hrs; type: functional, organism-based
Summary of the method: (§1)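 24 h cultured, mechanically transformed S. mansoni schistosomula (~120/well) in Basch medium, exposed to compound at 10 µM final (DMSO stock 1.6 mM) in 384-well format; DMSO and auranofin controls, 16 wells each. Incubated 24 h, 37°C, 5% CO2, then high-content imaging scored motility and phenotype.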

Schistosoma mansoni [2] = assay: Antischistosomal activity against schistosomula larval stage of Schistosoma mansoni assessed as effect on motility at 10 uM after 24 hrs; type: functional, organism-based; summary of the method: as §1
Pseudomonas aeruginosa = assay: Antimicrobial activity against Pseudomonas aeruginosa assessed as inhibition of microbial growth at 0.03125 to 0.5 mg/ml measured every 20 mins for 24 hrs by spectrophotometry; type: functional, organism-based
Summary of the method: (§2)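 Broth microdilution: colony suspensions grown overnight at 37°C with shaking, standardised to McFarland 0.5, inoculated at final 5 × 10^5 cfu mL^-1 into nutrient broth holding serially diluted test solution. Rifampicin (61 µM) as control; untreated wells included. 37°C, 300 rpm shaking, OD600 read every 20 min over 24 h.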

Staphylococcus aureus = assay: Antimicrobial activity against Staphylococcus aureus assessed as inhibition of microbial growth at 0.03125 to 0.5 mg/ml measured every 20 mins for 24 hrs by spectrophotometry; type: functional, organism-based; summary of the method: as §2
Candida albicans = assay: Antimicrobial activity against Candida albicans assessed as inhibition of microbial growth at 0.03125 to 0.5 mg/ml measured every 20 mins for 24 hrs by spectrophotometry; type: functional, organism-based; summary of the method: as §2
[3] = test system: Mycolicibacterium smegmatis; assay: Antimicrobial activity against Mycobacterium smegmatis assessed as inhibition of microbial growth at 0.03125 to 0.5 mg/ml measured every 20 mins for 24 hrs by spectrophotometry; type: functional, organism-based; summary of the method: as §2
HepG2 = assay: Cytotoxicity against human HepG2 at <200 uM after 20 hrs by MTT assay; type: cell-based; details: hepg2, 20 h
Summary of the method: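 HepG2 seeded 2.0 × 10^4/well in modified BME with 10% FBS, L-Gln, non-essential amino acids and antibiotic/antimycotic; 24 h at 37°C, 5% CO2 before dosing at 100-0.01 µM final. After 20 h, MTT added for 4 h; formazan dissolved in DMSO:isopropanol (1:1), A570 read. 1% DMSO and 1% Triton X-100 controls; blank-corrected; three data sets.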

Escherichia coli [4] = assay: Antimicrobial activity against Escherichia coli assessed as inhibition of microbial growth at 0.03125 to 0.5 mg/ml measured every 20 mins for 24 hrs by spectrophotometry; type: functional, organism-based; summary of the method: as §2
Escherichia coli [5] = assay: Growth stimulation of Escherichia coli at >100 uM measured every 20 mins for 24 hrs by spectrophotometry; type: organism-based
Summary of the method: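 E. coli in nutrient broth with serially diluted compound, final inoculum 5 × 10^5 cfu mL^-1. Incubated 37°C with 300 rpm shaking, OD600 read every 20 min for 24 h. Data given as OD600 percentage of no-drug control wells, mean ± error.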

Row | Activity (Escherichia coli [5]) | Compound | Activity (Schistosoma mansoni [1]) | Activity (Schistosoma mansoni [2]) | Activity (Pseudomonas aeruginosa) | Activity (Staphylococcus aureus) | Activity (Candida albicans) | Activity [3] | Activity (HepG2) | Activity (Escherichia coli [4])
1 |  | C[C@@H]1C[C@@]2(O)OC[C@@]3(O)[C@@H](O)CC[C@@H]4[C@]1(CC(O)c1ccoc1)C(=O)OC[C@]423 (stereo partly drawn) | inactive | inactive | inactive | inactive | inactive | inactive | Non-Toxic | inactive
2 |  | C[C@@H]1C[C@H](O)[C@]23CO[C@](O)(CC[C@@H]2[C@@]12C[C@@H](c1ccoc1)OC2=O)[C@@H]3CO | inactive | inactive | inactive | inactive | inactive | inactive | Non-Toxic | inactive
3 |  | CC(=O)OC[C@@]12[C@@H]3CC[C@H](O)[C@]1(O)CO[C@]2(O)C[C@@H](C)[C@]31C[C@@H](c2ccoc2)OC1=O | inactive | inactive | inactive | inactive | inactive | inactive | Non-Toxic | inactive
4 |  | C[C@@H]1C[C@@]2(O)OC[C@]3(O)[C@H]2[C@H](CC[C@@H]3O)[C@@]12C[C@@H](c1ccoc1)OC2=O | inactive | inactive | inactive | inactive | inactive | inactive | Non-Toxic | inactive
5 | Dose-dependent effect | CC(=O)OC[C@]1(CCC2=CC(O)OC2=O)[C@H](C)C[C@H](O)[C@]2(COC(C)=O)[C@@H]1CC[C@H](O)[C@]21CO1 (stereo partly drawn) | inactive | inactive | inactive | inactive | inactive | inactive | Non-Toxic | inactive
6 | Dose-dependent effect | CC(=O)OC[C@]1(CC(O)c2ccoc2)[C@H](C)C[C@H](O)[C@]2(COC(C)=O)[C@@H]1CC[C@H](O)[C@]21CO1 (stereo partly drawn) | inactive | inactive | inactive | inactive | inactive | inactive | Non-Toxic | inactive
7 |  | C[C@@H]1CC(=O)[C@@H]2[C@H](CC[C@H](O)[C@]2(O)COC(=O)c2ccc(O)cc2)[C@@]12C[C@@H](c1ccoc1)OC2=O | inactive | inactive | inactive | inactive | inactive | inactive | Non-Toxic | inactive
